Assay results from ChEMBL document CHEMBL3407479, “Structure-activity relationship for the oxadiazole class of antibiotics” (J Med Chem, 2015).
Converted amounts (≈) assume the structure as drawn.

Assays:
[1] = system: Staphylococcus aureus; experiment: Antibacterial activity against methicillin-sensitive Staphylococcus aureus ATCC 29213 after 16 to 20 hrs by broth microdilution method; assay type: functional
[2] = system: Enterococcus faecium; experiment: Antibacterial activity against Enterococcus faecium NCTC 7171 after 16 to 20 hrs by broth microdilution method; assay type: functional
[3] = system: Staphylococcus haemolyticus; experiment: Antibacterial activity against Staphylococcus haemolyticus ATCC 29970 after 16 to 20 hrs by broth microdilution method; assay type: functional
[4] = system: HepG2; experiment: Cytotoxicity against human HepG2 cells assessed as cell viability after 16 hrs by XTT assay; assay type: cell-based; conditions: HepG2, 16 h
In short: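 HepG2 cells were run in triplicate in an XTT viability assay. IC50 was derived from the concentration–response data.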

[5] = system: Staphylococcus aureus; experiment: Antibacterial activity against mecA-positive, ciprofloxacin/gentamicin/oxacillin/penicillin/linezolid-resistant Staphylococcus aureus NRS119 after 16 to 20 hrs by broth microdilution method; assay type: functional
[6] = system: Staphylococcus aureus; experiment: Antibacterial activity against vancomycin/methicillin-resistant Staphylococcus aureus VRS1 clinical isolate after 16 to 20 hrs by broth microdilution method; assay type: functional
[7] = system: Staphylococcus epidermidis; experiment: Antibacterial activity against Staphylococcus epidermidis ATCC 35547 after 16 to 20 hrs by broth microdilution method; assay type: functional
[8] = Plasma protein binding in human at 10 uM after 6 hrs by equilibrium dialysis assay; assay type: ADME, cell-free
[9] = system: Streptococcus oralis; experiment: Antibacterial activity against Streptococcus oralis ATCC 9811 after 16 to 20 hrs by broth microdilution method; assay type: functional
[10] = system: Streptococcus pyogenes; experiment: Antibacterial activity against Streptococcus pyogenes ATCC 49399 after 16 to 20 hrs by broth microdilution method; assay type: functional
[11] = system: Staphylococcus aureus; experiment: Antibacterial activity against mecA-positive, methicillin/oxacillin/tetracycline-resistant and vancomycin/linezolid susceptible Staphylococcus aureus COL after 16 to 20 hrs by broth microdilution method; assay type: functional
[12] = Plasma protein binding in human by equilibrium dialysis assay
[13] = system: Staphylococcus aureus; experiment: Antibacterial activity against mecA-positive, ciprofloxacin/gentamicin/oxacillin/penicillin/linezolid-resistant Staphylococcus aureus NRS120 after 16 to 20 hrs by broth microdilution method; assay type: functional
[14] = system: Enterococcus faecium; experiment: Antibacterial activity against vancomycin-susceptible Enterococcus faecium 119-39A clinical isolate after 16 to 20 hrs by broth microdilution method; assay type: functional
[15] = system: Staphylococcus aureus; experiment: Antibacterial activity against methicillin-resistant Staphylococcus aureus ATCC 27660 in po dosed ICR mouse peritonitis infection model assessed as survival rate administered at 1 hr post infection; assay type: functional; conditions: ATCC 27660, po
In short: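 Female ICR mice, 6–8 weeks, given 0.5 mL ip of S. aureus (final 5×10^7 cfu/mL in 5% mucin). Six mice per dose level; a single oral dose at 1 h post-infection.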

[16] = system: Enterococcus faecium; experiment: Antibacterial activity against vancomycin-resistant Enterococcus faecium 106 clinical isolate after 16 to 20 hrs by broth microdilution method
[17] = system: Bacillus cereus; experiment: Antibacterial activity against Bacillus cereus ATCC 13061 after 16 to 20 hrs by broth microdilution method; assay type: functional
[18] = system: Bacillus licheniformis; experiment: Antibacterial activity against Bacillus licheniformis ATCC 12759 after 16 to 20 hrs by broth microdilution method; assay type: functional

Oc1ccc(-c2nc(-c3ccc(Oc4ccccc4)cc3)no2)cc1F
MIC [1]: 4 µg/mL (≈ 11.5 µM)

Nc1cncc(-c2nc(-c3ccc(Oc4ccc(F)cc4)cc3)no2)c1
MIC [1]: ≥ 128 µg/mL

FC(F)(F)c1ccc(Oc2ccc(-c3noc(-c4c[nH]cn4)n3)cc2)cc1
MIC [2]: 8 µg/mL (≈ 21.5 µM) | MIC [3]: 16 µg/mL (≈ 43 µM) | MIC [1]: 2 µg/mL (≈ 5.37 µM) | IC50 [4]: 31.5 µg/mL (≈ 84.6 µM) | MIC [5]: 4 µg/mL (≈ 10.7 µM) | MIC [6]: 1 µg/mL (≈ 2.69 µM) | MIC [7]: 32 µg/mL (≈ 86 µM) | PPB [8]: 93.5% | MIC [9]: > 128 µg/mL | MIC [10]: 128 µg/mL (≈ 344 µM) | MIC [11]: 32 µg/mL (≈ 86 µM)

c1ccc(Oc2ccc(-c3noc(-c4ccc5[nH]ccc5c4)n3)cc2)cc1
MIC [1]: 2 µg/mL (≈ 5.66 µM)

CO[C@H]1/C=C/O[C@@]2(C)Oc3c(C)c(O)c4c(O)c(c(/C=N/N5CCN(C)CC5)c(O)c4c3C2=O)NC(=O)/C(C)=C\C=C\[C@H](C)[C@H](O)[C@@H](C)[C@@H](O)[C@@H](C)[C@H](OC(C)=O)[C@@H]1C [RIFAMPIN]
fraction unbound [12]: < 0.09

O=P(O)(O)c1ccc(-c2nc(-c3ccc(Oc4ccc(F)cc4)cc3)no2)cc1
MIC [1]: ≥ 128 µg/mL

Nc1c[nH]nc1-c1nc(-c2ccc(Oc3ccc(C(F)(F)F)cc3)cc2)no1
MIC [1]: 4 µg/mL (≈ 10.3 µM)

FC(F)(F)c1ccc(Oc2ccc(-c3noc(-c4n[nH]c5ccccc45)n3)cc2)cc1
MIC [1]: ≥ 128 µg/mL

Fc1ccc(-c2nc(-c3ccc(Oc4ccccc4)cc3)no2)cc1
MIC [1]: ≥ 128 µg/mL

FC(F)(F)c1ccc(Oc2ccc(-c3noc(-c4n[nH]cc4NC4CCCC4)n3)cc2)cc1
MIC [1]: ≥ 128 µg/mL

CC(=O)NC[C@H]1CN(c2ccc(N3CCOCC3)c(F)c2)C(=O)O1 [LINEZOLID]
MIC [13]: 32 µg/mL (≈ 94.9 µM) | MIC [2]: 2 µg/mL (≈ 5.93 µM) | MIC [14]: 2 µg/mL (≈ 5.93 µM) | MIC [3]: 2 µg/mL (≈ 5.93 µM) | ED50 [15]: 2.8 mg/kg | MIC [5]: 32 µg/mL (≈ 94.9 µM) | MIC [7]: 1 µg/mL (≈ 2.96 µM) | MIC [16]: 1 µg/mL (≈ 2.96 µM) | MIC [17]: 1 µg/mL (≈ 2.96 µM) | MIC [18]: 1 µg/mL (≈ 2.96 µM) | MIC [9]: 1 µg/mL (≈ 2.96 µM) | MIC [10]: 1 µg/mL (≈ 2.96 µM)
